According to ChEMBL document CHEMBL1133729, “Design, synthesis, and structure-activity relationships of phthalimide-phenylpiperazines: a novel series of potent and selective alpha(1)(a)-adrenergic receptor antagonists” (J Med Chem, 2000):

Columns and labels:
[1] = target: T1, Alpha-2C adrenergic receptor (Homo sapiens) (UniProt P18825); test: Compound at 1 uM was tested for the inhibition of radioligand [3H]MK-912 binding to recombinant human alpha-2C adrenergic receptor
T1 sequence (whole entry): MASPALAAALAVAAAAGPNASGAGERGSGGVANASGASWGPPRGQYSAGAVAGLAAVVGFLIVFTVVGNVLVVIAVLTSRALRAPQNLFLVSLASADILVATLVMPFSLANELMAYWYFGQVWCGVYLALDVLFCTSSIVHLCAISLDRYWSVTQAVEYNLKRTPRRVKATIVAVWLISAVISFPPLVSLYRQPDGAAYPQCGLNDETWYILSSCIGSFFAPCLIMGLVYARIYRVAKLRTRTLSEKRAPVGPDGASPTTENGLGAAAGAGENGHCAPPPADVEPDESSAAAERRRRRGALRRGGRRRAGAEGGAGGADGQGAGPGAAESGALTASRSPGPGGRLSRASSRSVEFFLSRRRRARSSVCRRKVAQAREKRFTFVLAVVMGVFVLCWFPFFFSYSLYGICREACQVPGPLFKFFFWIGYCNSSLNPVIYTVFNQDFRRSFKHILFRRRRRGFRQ
Procedure, shortened: (§1)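 Recombinant human α2a or α2c receptors in CHO cell membranes; [3H]MK912, 60 min at 25 °C in 50 mM Tris-HCl, 150 mM NaCl, 5 mM EDTA, pH 7.4; WB4101 (10 μM) for nonspecific binding. Percent inhibition at 1 μM in duplicate; filtration, scintillation counting.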

[2] = target: T2, Alpha-1A adrenergic receptor (Homo sapiens, UniProt P35348); test: Binding affinity towards cloned human alpha-1A adrenergic receptor was determined using [125]-HEAT as radioligand
T2 sequence (P35348 whole entry): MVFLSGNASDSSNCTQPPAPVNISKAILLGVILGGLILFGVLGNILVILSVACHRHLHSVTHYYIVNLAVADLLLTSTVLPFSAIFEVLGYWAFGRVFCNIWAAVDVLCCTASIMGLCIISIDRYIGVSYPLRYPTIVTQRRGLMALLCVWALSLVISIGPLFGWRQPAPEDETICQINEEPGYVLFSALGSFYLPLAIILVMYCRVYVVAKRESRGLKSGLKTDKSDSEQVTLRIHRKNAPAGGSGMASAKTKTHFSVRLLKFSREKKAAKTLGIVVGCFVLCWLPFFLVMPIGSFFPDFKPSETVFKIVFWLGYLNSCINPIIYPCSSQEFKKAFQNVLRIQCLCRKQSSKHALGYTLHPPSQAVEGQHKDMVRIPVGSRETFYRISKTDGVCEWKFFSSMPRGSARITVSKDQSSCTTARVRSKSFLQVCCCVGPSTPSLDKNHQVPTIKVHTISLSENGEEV

[3] = target: T3, D(4) dopamine receptor (Homo sapiens) (UniProt P21917); test: Compound at 1 uM was tested for the inhibition of radioligand [3H]spiperone binding to recombinant human Dopamine receptor D4.7
T3 sequence (whole entry): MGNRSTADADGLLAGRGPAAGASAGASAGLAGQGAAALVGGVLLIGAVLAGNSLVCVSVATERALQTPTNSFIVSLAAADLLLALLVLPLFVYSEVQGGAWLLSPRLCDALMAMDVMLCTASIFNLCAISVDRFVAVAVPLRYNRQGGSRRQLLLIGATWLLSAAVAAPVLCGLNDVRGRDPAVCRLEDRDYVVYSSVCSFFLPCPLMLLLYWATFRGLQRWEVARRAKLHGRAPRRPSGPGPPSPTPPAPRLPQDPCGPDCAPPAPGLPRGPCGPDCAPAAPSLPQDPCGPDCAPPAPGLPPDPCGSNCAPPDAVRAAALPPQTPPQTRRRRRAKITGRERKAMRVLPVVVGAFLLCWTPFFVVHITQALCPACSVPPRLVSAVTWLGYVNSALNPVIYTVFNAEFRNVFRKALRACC
Procedure, shortened: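 Recombinant human D4.7 in CHO cell membranes; [3H]spiperone for 120 min at 25 °C, pH 7.4 Tris-HCl/NaCl/EDTA; haloperidol (10 μM) for nonspecific binding. Compound at 1 μM, percent inhibition determined in duplicate; filtration, scintillation counting.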

[4] = target: T4, Alpha-2A adrenergic receptor (Homo sapiens) (UniProt P08913); test: Compound at 1 uM was tested for the inhibition of radioligand [3H]MK-912 binding to recombinant human alpha-2A adrenergic receptor; procedure, shortened: as §1
T4 sequence (whole entry): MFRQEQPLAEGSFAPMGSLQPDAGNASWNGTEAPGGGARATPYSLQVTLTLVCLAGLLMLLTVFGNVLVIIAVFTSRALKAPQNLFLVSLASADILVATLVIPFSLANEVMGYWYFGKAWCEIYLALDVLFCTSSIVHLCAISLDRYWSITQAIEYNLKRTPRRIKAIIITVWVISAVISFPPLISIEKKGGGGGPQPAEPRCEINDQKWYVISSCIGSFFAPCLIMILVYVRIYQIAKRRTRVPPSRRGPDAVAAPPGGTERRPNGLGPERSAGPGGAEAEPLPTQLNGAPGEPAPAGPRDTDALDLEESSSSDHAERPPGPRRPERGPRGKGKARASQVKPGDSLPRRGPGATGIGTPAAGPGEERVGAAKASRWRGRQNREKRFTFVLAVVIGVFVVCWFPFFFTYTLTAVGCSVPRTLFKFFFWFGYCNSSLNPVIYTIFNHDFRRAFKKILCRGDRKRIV

[5] = target: Serotonin 1 (5-HT1) receptor (Rattus norvegicus) (UniProt P28564+P30940+P19327+P28565); test: Compound at 1 uM was tested for the inhibition of radioligand [3H]5-HT binding to 5-hydroxytryptamine 1 receptor in rat cerebral cortex; type: tissue-based
Procedure, shortened: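 Rat cerebral cortex membranes; [3H]5-HT, 10 min at 37 °C, Tris-HCl/NaCl/EDTA buffer pH 7.4; 10 μM 5-HT for nonspecific binding. Filtered, washed three to four times, scintillation counted. Percent inhibition at 1 μM test compound, in duplicate.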

Row | Structure (SMILES) | inhibition [1] [%] | Ki [2] [nM] | inhibition [3] [%] | inhibition [4] [%] | inhibition [5] [%]
1 | CCOc1ccccc1OCCN[C@H](C)Cc1ccc(OC)c(S(N)(=O)=O)c1 [TAMSULOSIN] | 41 | – | 21 | 82 | 62
2 | CC(C)Oc1ccccc1N1CCN(C[C@@H](O)CNC(=O)c2ccc3c(c2)C(=O)N(c2cccc(F)c2)C3=O)CC1 | 8 | 1.02 | 43 | 29 | 49
3 | CC(C)Oc1ccccc1N1CCN(CCCNC(=O)c2ccc3c(c2)C(=O)N(c2cccc(F)c2)C3=O)CC1 | 86 | 0.41 | 69 | 78 | 88

Other lines, results leading:

Row | inhibition [1] [%] | Ki [2] [nM] | inhibition [3] [%] | inhibition [4] [%] | inhibition [5] [%] | Structure (SMILES)
4 | 83 | 0.16 | 20 | 87 | 69 | Cc1ccc(N2C(=O)c3ccc(C(=O)NCCCN4CCN(c5ccccc5OC(C)C)CC4)cc3C2=O)cc1
5 | 14 | 0.29 | – | 19 | 64 | Cc1ccc(N2C(=O)c3ccc(C(=O)NC[C@H](O)CN4CCN(c5ccccc5OC(C)C)CC4)cc3C2=O)cc1
6 | 11 | 0.33 | 50 | 18 | 66 | CC(C)Oc1ccccc1N1CCN(C[C@@H](O)CNC(=O)c2ccc3c(c2)C(=O)N(c2ccc(N(C)C)cc2)C3=O)CC1
7 | 76 | 0.11 | 32 | 80 | 90 | COc1ccc(N2C(=O)c3ccc(C(=O)NCCCN4CCN(c5ccccc5OC(C)C)CC4)cc3C2=O)cc1
